pIC50, pKi: −log10 of the molar value.
Legend:
[1] = target: Trypsin (Sus scrofa, UniProt P00761); test: Inhibition of pig trypsin using CH3SO2-D-Cha-Gly-Arg-pNA as substrate after 5 to 10 mins by micro plate reader analysis
[2] = target: Vitamin K-dependent protein C (Homo sapiens, UniProt P04070); test: Inhibition of human activated protein C using H-D-Lys(Cbz)-Pro-Arg-pNA as substrate after 5 to 10 mins by micro plate reader analysis
[3] = target: Prothrombin (Homo sapiens, UniProt P00734); test: Inhibition of human thrombin using CH3SO2-D-Cha-Gly-Arg-pNA as substrate after 5 to 10 mins by micro plate reader analysis
[4] = target: Plasma kallikrein (Homo sapiens, UniProt P03952); test: Inhibition of human plasma kallikrein using H-D-Pro-Phe-Arg-pNA as substrate after 5 to 10 mins by micro plate reader analysis
[5] = target: Coagulation factor X (Homo sapiens, UniProt P00742); test: Inhibition of human factor Xa using CH3OCO-D-Cha-Gly-Arg-pNA as substrate after 5 to 10 mins by micro plate reader analysis
[6] = target: Plasminogen (Homo sapiens, UniProt P00747); test: Inhibition of human plasmin protease domain using Tos-Gly-Pro-Lys-pNA as substrate by micro plate reader analysis
[7] = target: Cytochrome P450 2C9 (Homo sapiens, UniProt P11712); test: Inhibition of human recombinant CYP2C9 expressed in Trichoplusia ni BTI-TN-5B1-4 cells preincubated for 15 mins measured after 45 mins by spectrofluorimetry; format: ADME, cell-based
[8] = target: Cytochrome P450 2D6 (Homo sapiens, UniProt P10635); test: Inhibition of human recombinant CYP2D6 expressed in Trichoplusia ni BTI-TN-5B1-4 cells preincubated for 15 mins measured after 45 mins by spectrofluorimetry; format: ADME, cell-based
[9] = target: Cytochrome P450 3A4 (Homo sapiens, UniProt P08684); test: Inhibition of human recombinant CYP3A4 expressed in Trichoplusia ni BTI-TN-5B1-4 cells preincubated for 15 mins measured after 30 mins by spectrofluorimetry; format: ADME, cell-based
[10] = Metabolic stability in human liver microsomes assessed as degradation after 60 mins; format: ADME, Microsome; conditions: read-out: Drug degradation
[11] = Fraction unbound in human plasma; format: ADME, cell-free
[12] = target: L-type Ca channel, phenylalkylamine site (Rattus norvegicus, UniProt P22002+P27732+Q02485); test: Displacement of [3H](-)-desmethoxyverapamil from wistar rat Ca channel L-type phenylalkylamine receptor at 10 uM; conditions: probe [3H](-)-desmethoxyverapamil
In short: (§1)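 Radioligand binding to the ion channel with test compound at 10 μM. Result expressed as % binding; negative values are read as no binding. Assays run by a contract laboratory.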

[13] = target: L-type Ca channel, dihydropyridine site (Rattus norvegicus, UniProt P22002+P27732+Q02485); test: Displacement of [3H]nitrendipine from wistar rat Ca channel L-type dihydropyridine receptor at 10 uM; conditions: probe [3H]nitrendipine; in short: as §1
[14] = target: L-type Ca channel, benzothiazepine site (Rattus norvegicus, UniProt P22002+P27732+Q02485); test: Displacement of [3H]diltiazem from wistar rat Ca channel L-type benzothiazepine receptor at 10 uM; conditions: probe [3H]diltiazem; in short: as §1
[15] = species: Rattus norvegicus; test: Displacement of [3H]batrachotoxinin from wistar rat Na channel at 10 uM
In short: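 Single-point radioligand binding screen at 10 μM test compound, run by a contract lab under its own protocol. Read-out is percent binding, where negative values mean no binding.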

[16] = target: hERG (KCNH2) (Homo sapiens, UniProt Q12809); test: Displacement of [3H]astemizole from human ERG channel at 10 uM; conditions: probe [3H]astemizole; in short: as §1
[17] = system: Plasma; test: Anticoagulant activity in human plasma assessed as concentration required to thrombin time; format: functional
In short: (§2)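 Clotting time measured in human plasma spiked with inhibitor. Value reported as EC200, the concentration that doubles the clotting time.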

[18] = system: Plasma; test: Anticoagulant activity in human plasma assessed as concentration required to activated partial thromboplastin time; format: functional; in short: as §2
[19] = system: Plasma; test: Anticoagulant activity in human plasma assessed as concentration required to prothrombin time; format: functional; in short: as §2
[20] = system: Plasma; test: Anticoagulant activity in human plasma assessed as tPA-induced fibrinolysis; format: functional; conditions: in the assay text read “Antifibrinolytic activity” for “Anticoagulant activity”
In short: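 tPA-induced fibrinolysis in human plasma. Value reported as EC200, the inhibitor concentration that doubles the clot-to-lysis time.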

[21] = target: Serine protease 1 (Homo sapiens, UniProt P07477); test: Inhibition of human trypsin
[22] = target: Urokinase-type plasminogen activator (Homo sapiens, UniProt P00749); test: Inhibition of human uPA
[23] = target: Tissue-type plasminogen activator (Homo sapiens, UniProt P00750); test: Inhibition of human tPA
[24] = target: Coagulation factor IX (Homo sapiens, UniProt P00740); test: Inhibition of human FIXa
[25] = target: Coagulation factor XII (Homo sapiens, UniProt P00748); test: Inhibition of human FXIIa
[26] = target: Coagulation factor XI (Homo sapiens, UniProt P03951); test: Inhibition of human FXIa
[27] = target: Complement C1r subcomponent (Homo sapiens, UniProt P00736); test: Inhibition of human C1r
[28] = target: Complement C1s subcomponent (Homo sapiens, UniProt P09871); test: Inhibition of human C1s
[29] = target: Kallikrein-1 (Homo sapiens, UniProt P06870); test: Inhibition of urinary kallikrein (unknown origin)
[30] = Thermodynamic solubility of the compound in 0.9% saline; format: physicochemical; conditions: read-out: Therm_solubility
[31] = target: Cytochrome P450 1A2 (Homo sapiens) (UniProt P05177); test: Inhibition of human recombinant CYP1A2 expressed in Trichoplusia ni BTI-TN-5B1-4 cells preincubated for 15 mins measured after 45 mins by spectrofluorimetry
[32] = target: Cytochrome P450 2C19 (Homo sapiens) (UniProt P33261); test: Inhibition of human recombinant CYP2C19 expressed in Trichoplusia ni BTI-TN-5B1-4 cells preincubated for 15 mins measured after 30 mins by spectrofluorimetry

Plasminogen, sequence (P00747 97-580 limits assumed): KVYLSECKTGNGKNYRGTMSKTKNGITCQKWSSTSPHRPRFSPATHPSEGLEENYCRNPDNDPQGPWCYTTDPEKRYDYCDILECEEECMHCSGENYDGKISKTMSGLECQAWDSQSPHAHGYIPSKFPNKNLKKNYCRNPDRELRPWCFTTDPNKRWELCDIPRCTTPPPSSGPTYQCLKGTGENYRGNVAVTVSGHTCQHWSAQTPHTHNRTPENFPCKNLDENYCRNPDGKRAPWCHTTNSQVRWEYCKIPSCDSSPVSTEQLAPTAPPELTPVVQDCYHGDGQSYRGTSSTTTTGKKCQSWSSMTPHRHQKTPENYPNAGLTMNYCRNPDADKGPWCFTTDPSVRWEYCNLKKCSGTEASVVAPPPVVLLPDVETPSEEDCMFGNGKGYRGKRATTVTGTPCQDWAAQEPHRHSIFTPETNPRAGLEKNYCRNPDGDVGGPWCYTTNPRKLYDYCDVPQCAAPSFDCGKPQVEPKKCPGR
Plasminogen, sequence (P00747 581-810 limits assumed): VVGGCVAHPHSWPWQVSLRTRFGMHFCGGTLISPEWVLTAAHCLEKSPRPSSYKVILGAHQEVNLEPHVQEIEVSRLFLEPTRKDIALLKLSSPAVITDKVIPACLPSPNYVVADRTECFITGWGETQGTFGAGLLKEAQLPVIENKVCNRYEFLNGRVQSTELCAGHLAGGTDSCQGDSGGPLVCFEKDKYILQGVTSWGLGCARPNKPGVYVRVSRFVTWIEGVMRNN
Plasma kallikrein, sequence (P03952 20-390 limits assumed): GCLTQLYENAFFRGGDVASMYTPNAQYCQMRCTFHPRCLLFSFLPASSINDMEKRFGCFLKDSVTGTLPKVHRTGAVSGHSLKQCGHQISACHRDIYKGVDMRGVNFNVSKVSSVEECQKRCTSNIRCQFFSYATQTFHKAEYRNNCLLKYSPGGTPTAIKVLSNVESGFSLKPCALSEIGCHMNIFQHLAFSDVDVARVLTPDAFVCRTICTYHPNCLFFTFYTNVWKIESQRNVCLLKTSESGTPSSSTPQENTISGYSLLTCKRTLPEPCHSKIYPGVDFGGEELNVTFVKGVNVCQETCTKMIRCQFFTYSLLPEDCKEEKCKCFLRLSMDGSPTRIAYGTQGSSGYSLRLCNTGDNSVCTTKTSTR
Plasma kallikrein, sequence (P03952 391-638 limits assumed): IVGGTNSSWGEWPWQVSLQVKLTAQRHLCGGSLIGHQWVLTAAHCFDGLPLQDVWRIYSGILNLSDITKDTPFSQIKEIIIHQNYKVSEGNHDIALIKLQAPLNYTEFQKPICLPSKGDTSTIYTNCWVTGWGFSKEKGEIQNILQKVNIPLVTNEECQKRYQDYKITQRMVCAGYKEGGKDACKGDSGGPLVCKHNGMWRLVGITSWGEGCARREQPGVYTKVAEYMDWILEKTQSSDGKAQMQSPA
Vitamin K-dependent protein C, sequence (P04070 43-197 limits assumed): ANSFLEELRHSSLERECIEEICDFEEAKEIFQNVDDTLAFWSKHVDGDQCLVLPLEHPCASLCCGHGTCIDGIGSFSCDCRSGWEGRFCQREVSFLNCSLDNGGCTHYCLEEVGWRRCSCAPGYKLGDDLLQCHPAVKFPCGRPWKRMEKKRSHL
Vitamin K-dependent protein C, sequence (P04070 212-461 limits assumed): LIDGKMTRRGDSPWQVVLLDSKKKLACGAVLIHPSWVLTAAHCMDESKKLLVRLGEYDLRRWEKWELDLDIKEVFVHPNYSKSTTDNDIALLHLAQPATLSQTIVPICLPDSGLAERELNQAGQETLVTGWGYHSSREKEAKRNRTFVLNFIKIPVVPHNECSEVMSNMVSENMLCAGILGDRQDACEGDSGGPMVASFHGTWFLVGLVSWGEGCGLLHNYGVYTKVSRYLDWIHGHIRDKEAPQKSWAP
Coagulation factor X, sequence (P00742 41-179 limits assumed): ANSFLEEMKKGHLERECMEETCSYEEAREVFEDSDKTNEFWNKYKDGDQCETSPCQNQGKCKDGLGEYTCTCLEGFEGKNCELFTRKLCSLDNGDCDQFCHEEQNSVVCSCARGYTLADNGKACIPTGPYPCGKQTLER
Coagulation factor X, sequence (P00742 235-488 limits assumed): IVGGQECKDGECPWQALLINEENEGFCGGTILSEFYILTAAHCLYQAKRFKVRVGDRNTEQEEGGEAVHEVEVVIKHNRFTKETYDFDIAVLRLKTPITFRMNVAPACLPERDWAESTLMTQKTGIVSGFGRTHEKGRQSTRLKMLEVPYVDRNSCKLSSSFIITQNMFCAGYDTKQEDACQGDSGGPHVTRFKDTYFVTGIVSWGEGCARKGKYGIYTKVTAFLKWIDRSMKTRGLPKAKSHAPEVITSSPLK
Trypsin, sequence (P00761 whole entry): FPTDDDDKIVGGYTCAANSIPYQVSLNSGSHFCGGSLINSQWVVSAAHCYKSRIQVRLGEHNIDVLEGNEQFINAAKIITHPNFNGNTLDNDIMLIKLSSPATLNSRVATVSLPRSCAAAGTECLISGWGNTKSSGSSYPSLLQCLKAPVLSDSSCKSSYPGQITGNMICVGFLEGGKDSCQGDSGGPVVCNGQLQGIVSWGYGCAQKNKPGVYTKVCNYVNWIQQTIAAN
hERG (KCNH2), sequence (Q12809 whole entry): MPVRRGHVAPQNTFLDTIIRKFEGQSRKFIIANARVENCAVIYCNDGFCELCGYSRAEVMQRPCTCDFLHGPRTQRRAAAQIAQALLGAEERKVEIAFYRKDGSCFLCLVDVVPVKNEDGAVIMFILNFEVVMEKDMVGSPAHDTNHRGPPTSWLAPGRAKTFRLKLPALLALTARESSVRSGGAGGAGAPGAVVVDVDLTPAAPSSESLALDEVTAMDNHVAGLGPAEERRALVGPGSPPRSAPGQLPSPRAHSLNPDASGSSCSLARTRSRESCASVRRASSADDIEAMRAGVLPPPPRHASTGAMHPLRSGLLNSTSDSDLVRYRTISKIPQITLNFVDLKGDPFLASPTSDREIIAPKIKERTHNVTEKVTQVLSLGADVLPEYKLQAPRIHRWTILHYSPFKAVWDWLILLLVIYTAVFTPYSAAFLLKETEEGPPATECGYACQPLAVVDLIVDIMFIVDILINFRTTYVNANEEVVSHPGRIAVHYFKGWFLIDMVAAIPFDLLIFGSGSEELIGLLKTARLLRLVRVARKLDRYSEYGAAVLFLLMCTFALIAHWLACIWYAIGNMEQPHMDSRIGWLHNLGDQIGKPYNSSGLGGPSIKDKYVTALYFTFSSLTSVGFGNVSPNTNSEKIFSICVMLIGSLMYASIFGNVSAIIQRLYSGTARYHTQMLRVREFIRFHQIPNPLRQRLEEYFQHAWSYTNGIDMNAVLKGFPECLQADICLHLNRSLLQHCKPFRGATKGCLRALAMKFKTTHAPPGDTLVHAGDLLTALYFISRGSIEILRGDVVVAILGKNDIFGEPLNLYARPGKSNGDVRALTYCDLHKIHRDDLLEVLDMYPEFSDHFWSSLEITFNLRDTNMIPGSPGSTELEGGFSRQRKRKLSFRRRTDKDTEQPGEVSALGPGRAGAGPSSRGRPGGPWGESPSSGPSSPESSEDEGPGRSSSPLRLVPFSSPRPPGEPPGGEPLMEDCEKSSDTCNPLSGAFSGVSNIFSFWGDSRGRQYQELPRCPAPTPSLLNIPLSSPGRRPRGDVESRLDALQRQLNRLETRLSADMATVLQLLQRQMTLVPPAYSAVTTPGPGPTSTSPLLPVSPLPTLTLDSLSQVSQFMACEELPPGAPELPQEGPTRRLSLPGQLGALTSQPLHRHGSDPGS
Cytochrome P450 2D6, sequence (P10635 whole entry): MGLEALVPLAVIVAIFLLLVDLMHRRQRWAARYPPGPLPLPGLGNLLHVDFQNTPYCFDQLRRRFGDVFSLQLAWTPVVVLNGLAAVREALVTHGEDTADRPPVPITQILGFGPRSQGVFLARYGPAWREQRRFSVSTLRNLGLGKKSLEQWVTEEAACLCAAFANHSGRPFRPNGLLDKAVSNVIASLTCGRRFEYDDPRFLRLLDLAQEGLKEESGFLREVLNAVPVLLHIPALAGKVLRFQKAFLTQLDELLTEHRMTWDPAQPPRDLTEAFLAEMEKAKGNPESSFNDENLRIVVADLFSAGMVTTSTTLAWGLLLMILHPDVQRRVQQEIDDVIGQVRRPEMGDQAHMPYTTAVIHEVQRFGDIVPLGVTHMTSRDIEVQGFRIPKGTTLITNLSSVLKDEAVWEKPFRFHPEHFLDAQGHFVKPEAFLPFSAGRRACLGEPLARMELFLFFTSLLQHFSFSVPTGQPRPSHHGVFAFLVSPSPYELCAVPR
Serine protease 1, sequence (P07477 whole entry): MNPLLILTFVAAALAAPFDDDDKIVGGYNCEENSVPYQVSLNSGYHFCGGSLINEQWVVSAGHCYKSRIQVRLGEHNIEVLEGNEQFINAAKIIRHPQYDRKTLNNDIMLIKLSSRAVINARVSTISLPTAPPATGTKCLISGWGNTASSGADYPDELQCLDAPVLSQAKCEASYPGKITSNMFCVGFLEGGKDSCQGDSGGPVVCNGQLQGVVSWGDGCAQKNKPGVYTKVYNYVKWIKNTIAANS
Tissue-type plasminogen activator, sequence (P00750 whole entry): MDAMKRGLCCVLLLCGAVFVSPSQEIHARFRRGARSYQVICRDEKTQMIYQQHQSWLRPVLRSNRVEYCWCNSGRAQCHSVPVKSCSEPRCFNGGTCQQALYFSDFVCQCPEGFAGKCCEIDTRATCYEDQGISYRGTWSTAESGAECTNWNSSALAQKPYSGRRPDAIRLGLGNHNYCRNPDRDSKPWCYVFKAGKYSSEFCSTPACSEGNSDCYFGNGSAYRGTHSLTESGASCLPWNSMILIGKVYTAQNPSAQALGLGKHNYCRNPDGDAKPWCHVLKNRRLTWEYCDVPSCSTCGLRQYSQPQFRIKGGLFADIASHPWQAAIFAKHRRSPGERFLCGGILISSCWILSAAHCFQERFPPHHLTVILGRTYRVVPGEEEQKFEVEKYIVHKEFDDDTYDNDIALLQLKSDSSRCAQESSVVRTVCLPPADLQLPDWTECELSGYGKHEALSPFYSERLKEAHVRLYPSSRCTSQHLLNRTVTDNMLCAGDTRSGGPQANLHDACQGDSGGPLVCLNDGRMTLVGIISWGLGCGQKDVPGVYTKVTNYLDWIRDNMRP

## N=C(N)c1ccc(CNC(=O)[C@@H]2Cc3cccc(c3)NC(=O)CN3CCN(CC3)CC(=O)Nc3cccc(c3)C[C@@H](NS(=O)(=O)Cc3ccccc3)C(=O)N2)cc1
[1]
  pKi: 8.47
[2]
  pKi: 7.41
[3]
  pKi: 6.64
[4]
  pKi: 8.49
[5]
  pKi: 7.91

## N=C(N)c1ccc(CNC(=O)[C@@H]2Cc3ccc(cc3)NC(=O)CCN3CCCN(CCC(=O)Nc4ccc(cc4)C[C@@H](NS(=O)(=O)Cc4ccccc4)C(=O)N2)CC3)cc1
[1]
  pKi: 7.99
[2]
  pKi: 5.11
[3]
  pKi: 4.95
[4]
  pKi: 6.37
[6]
  pKi: 8.88
[5]
  pKi: 5.07

## N=C(N)c1ccc(CNC(=O)[C@@H]2Cc3ccc(cc3)NC(=O)CCN3CCN(CCC(=O)Nc4cccc(c4)C[C@@H](NS(=O)(=O)Cc4ccccc4)C(=O)N2)CC3)cc1
[1]
  pKi: 9.22
[2]
  pKi: 5.42
[3]
  pKi: 6.42
[4]
  pKi: 6.62
[6]
  pKi: 8.40
[5]
  pKi: 5.90

## C[C@H]1CN2CC(=O)Nc3ccc(cc3)C[C@@H](NS(=O)(=O)Cc3ccccc3)C(=O)N[C@H](C(=O)NCc3ccc(C(=N)N)cc3)Cc3ccc(cc3)NC(=O)CN1C[C@@H]2C
[1]
  pKi: 7.26
[2]
  pKi: 5.32
[3]
  pKi: 5.07
[4]
  pKi: 6.62
[6]
  pKi: 8.79
[5]
  pKi: 5.43

## C[C@H]1CN2CC(=O)Nc3ccc(cc3)C[C@@H](C(=O)NCc3ccc(C(=N)N)cc3)NC(=O)[C@H](NS(=O)(=O)Cc3ccccc3)Cc3ccc(cc3)CNC(=O)CN1C[C@@H]2C
[1]
  pKi: 6.90
[2]
  pKi: 5.80
[3]
  pKi: 5.53
[4]
  pKi: 6.94
[6]
  pKi: 8.77
[5]
  pKi: 5.49

## N=C(N)c1ccc(CNC(=O)[C@@H]2Cc3ccc(cc3)NC(=O)CN3CCCN(CC3)CC(=O)Nc3ccc(cc3)C[C@@H](NS(=O)(=O)Cc3ccccc3)C(=O)N2)cc1
[1]
  pKi: 8.52
[2]
  pKi: < 5.00
[3]
  pKi: 4.85
[4]
  pKi: 6.41
[6]
  pKi: 9.24
[5]
  pKi: 5.13

## N=C(N)c1ccc(CNC(=O)[C@@H]2Cc3ccc(cc3)NC(=O)CN3CCN(CC3)CC(=O)Nc3cccc(c3)C[C@@H](NS(=O)(=O)Cc3ccccc3)C(=O)N2)cc1
[1]
  pKi: 8.11
[2]
  pKi: 6.38
[3]
  pKi: 6.22
[4]
  pKi: 6.93
[5]
  pKi: 6.38

## N=C(N)c1ccc(CNC(=O)[C@@H]2Cc3ccc(cc3)NC(=O)CN3CCCN(CC3)CC(=O)NCc3ccc(cc3)C[C@@H](NS(=O)(=O)Cc3ccccc3)C(=O)N2)cc1
[1]
  pKi: 7.38
[2]
  pKi: < 5.00
[3]
  pKi: 5.23
[4]
  pKi: 6.36
[6]
  pKi: 9.12
[5]
  pKi: 5.05

## N=C(N)c1ccc(CNC(=O)[C@@H]2Cc3ccc(cc3)NC(=O)CN3CCN(CC3)CC(=O)NCc3ccc(cc3)C[C@@H](NS(=O)(=O)Cc3ccccc3)C(=O)N2)cc1
[1]
  pKi: 7.75
[2]
  pKi: 5.41
[3]
  pKi: 6.05
[4]
  pKi: 6.73
[5]
  pKi: 5.60

## N=C(N)c1ccc(CNC(=O)[C@@H]2Cc3cccc(c3)NC(=O)CCN3CCN(CCC(=O)Nc4ccc(cc4)C[C@@H](NS(=O)(=O)Cc4ccccc4)C(=O)N2)CC3)cc1
[1]
  pKi: 7.60
[2]
  pKi: 6.06
[3]
  pKi: 5.49
[4]
  pKi: 7.62
[6]
  pKi: 8.29
[5]
  pKi: 6.63

## N=C(N)c1ccc(CNC(=O)[C@@H]2Cc3ccc(cc3)NC(=O)CN3CCN(CC3)CC(=O)Nc3ccc(cc3)C[C@@H](NS(=O)(=O)Cc3ccccc3)C(=O)N2)cc1.O=C(O)C(F)(F)F
[7]
  pIC50: < 4.00
[8]
  pIC50: < 4.40
[9]
  pIC50: < 4.66
[10]
  metabolised at 1 h: 0%
[11]
  fraction unbound: 0.61
[12]
  inhibition at 10 µM: 13%
[13]
  inhibition at 10 µM: -2%
[14]
  inhibition at 10 µM: 1%
[15]
  inhibition: -8%
[16]
  inhibition at 10 µM: 7%
[17]
  EC200: >100 µM
[18]
  EC200: >100 µM
[19]
  EC200: >100 µM
[20]
  EC200: 280 nM
[21]
  pKi: 7.36
[22]
  pKi: 5.05
[23]
  pKi: < 4.00
[24]
  pKi: < 4.00
[25]
  pKi: < 4.00
[26]
  pKi: 5.33
[27]
  pKi: < 4.30
[28]
  pKi: < 4.00
[1]
  pKi: 7.20
[2]
  pKi: < 4.60
[3]
  pKi: 4.86
[29]
  pKi: < 4.30
[5]
  pKi: < 5.00
[30]
  solubility thermodynamic: > 2000 µg/mL
[31]
  pIC50: < 5.00
[32]
  pIC50: < 4.00

## C[C@@H]1CN2CC(=O)Nc3ccc(cc3)C[C@@H](C(=O)NCc3ccc(C(=N)N)cc3)NC(=O)[C@H](NS(=O)(=O)Cc3ccccc3)Cc3ccc(cc3)NC(=O)CN1C[C@@H]2C
[1]
  pKi: 7.74
[2]
  pKi: < 4.70
[3]
  pKi: 4.92
[4]
  pKi: 6.30
[6]
  pKi: 8.94
[5]
  pKi: 4.85

## N=C(N)c1ccc(CNC(=O)[C@@H]2Cc3cccc(c3)NC(=O)CN3CCN(CC3)CC(=O)Nc3ccc(cc3)C[C@@H](NS(=O)(=O)Cc3ccccc3)C(=O)N2)cc1
[1]
  pKi: 7.71
[2]
  pKi: 5.39
[3]
  pKi: 5.10
[4]
  pKi: 7.89
[5]
  pKi: 5.74

## N=C(N)c1ccc(CNC(=O)[C@@H]2Cc3ccc(cc3)NC(=O)CCN3CCN(CCC(=O)Nc4ccc(cc4)C[C@@H](NS(=O)(=O)Cc4ccccc4)C(=O)N2)CC3)cc1.O=C(O)C(F)(F)F
[7]
  pIC50: < 4.00
[8]
  pIC50: < 5.00
[9]
  pIC50: < 5.00
[10]
  metabolised at 1 h: 2%
[11]
  fraction unbound: 0.67
[12]
  inhibition at 10 µM: 3%
[13]
  inhibition at 10 µM: -5%
[14]
  inhibition at 10 µM: -4%
[15]
  inhibition: 27%
[16]
  inhibition at 10 µM: 4%
[17]
  EC200: >100 µM
[18]
  EC200: >100 µM
[19]
  EC200: >100 µM
[20]
  EC200: 180 nM
[21]
  pKi: 8.08
[22]
  pKi: 5.19
[23]
  pKi: < 4.40
[24]
  pKi: < 5.30
[25]
  pKi: < 4.70
[26]
  pKi: 5.47
[27]
  pKi: < 4.46
[28]
  pKi: < 4.46
[1]
  pKi: 7.42
[2]
  pKi: < 4.82
[3]
  pKi: 4.58
[29]
  pKi: 5.00
[4]
  pKi: 6.00
[6]
  pKi: 9.70
[5]
  pKi: 4.60
[30]
  solubility thermodynamic: > 2000 µg/mL
[31]
  pIC50: < 4.00
[32]
  pIC50: < 4.00

Source: ChEMBL document CHEMBL2311491, “Development of new cyclic plasmin inhibitors with excellent potency and selectivity” (J Med Chem, 2013)
